In ChEMBL document CHEMBL4033789, “Discovery of a New Four-Leaf Clover-Like Ligand as a Potent c-MYC Transcription Inhibitor Specifically Targeting the Promoter G-Quadruplex” (J Med Chem, 2018):
Active and inactive are the calls of the source. The rule behind the calls is not given here.

Assays:
[1] = Binding affinity to 1 uM c-MYC promoter G-quadruplex pu22 DNA (unknown origin) at 1 uM after 1 min by fluorescence spectroscopic analysis
Method in brief: (§1)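 Fluorescence emission spectra of 1 µM compound mixed with 1 µM pre-annealed oligonucleotide (G-quadruplexes folded in 100 mM KCl by heating to 95 °C for 5 min, slow cooling), in Tris-HCl buffer.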

[2] = Binding affinity to 1 uM i-motif DNA (unknown origin) at 1 uM after 1 min by fluorescence spectroscopic analysis
[3] = test system: A-375; test: Cytotoxicity against human A375 cells assessed as reduction in cell viability after 24 hrs by MTT assay; assay type: functional, cell-based; conditions: A-375, 24 h
Method in brief: (§2)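 Cells seeded at 5.0×10^3 per well, exposed to compound for 24 h; MTT (2.5 mg/mL) added for 4 h, formazan dissolved in DMSO, OD read at 570 nm. Triplicate; IC50 from curves of mean OD against concentration.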

[4] = Binding affinity to 1 uM hybrid telomeric htg22 G-quadruplex DNA (unknown origin) at 1 uM after 1 min by fluorescence spectroscopic analysis; assay type: ADME; method in brief: as §1
[5] = Cytotoxicity against mouse primary mesangial cells assessed as reduction in cell viability after 24 hrs by MTT assay; assay type: cell-based; method in brief: as §2
[6] = test system: BJ; test: Cytotoxicity against human BJ cells assessed as reduction in cell viability after 24 hrs by MTT assay; assay type: cell-based; method in brief: as §2
[7] = test system: Huh-7; test: Cytotoxicity against human Huh7 cells assessed as reduction in cell viability after 24 hrs by MTT assay; assay type: functional, cell-based; conditions: Huh-7, 24 h; method in brief: as §2
[8] = test system: HeLa; test: Cytotoxicity against human HeLa cells assessed as reduction in cell viability after 24 hrs by MTT assay; assay type: functional, cell-based; method in brief: as §2
[9] = Binding affinity to 1 uM G-triplex DNA (unknown origin) at 1 uM after 1 min by fluorescence spectroscopic analysis
[10] = test system: SiHa; test: Cytotoxicity against human SiHa cells assessed as reduction in cell viability after 24 hrs by MTT assay; assay type: functional, cell-based; method in brief: as §2
[11] = Binding affinity to 1 uM antiparallel HRAS G-quadruplex DNA (unknown origin) at 1 uM after 1 min by fluorescence spectroscopic analysis; assay type: ADME; method in brief: as §1
[12] = test system: Mus musculus; test: Toxicity in nude BALB/c mouse xenografted with human SiHa cells assessed as body weight reduction at 1 mg/kg, ip administered every other day for 24 days; assay type: organism-based; conditions: in vivo, 576 h
Method in brief: (§3)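 BALB/c nude mice, 5 weeks old, implanted subcutaneously in right flank with 1×10^7 SiHa cells; at ~50 mm3 tumor, 10 per group dosed ip every other day for 24 days, saline control; body weight measured daily, viscera weighed at sacrifice; mean ± SEM, Student's t test versus saline.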

[13] = test system: SiHa; test: Antitumor activity against human SiHa cells xenografted in nude BALB/c mouse assessed as tumor growth inhibition at 1 mg/kg, ip administered every other day for 24 days; assay type: functional, organism-based
Method in brief: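 BALB/c nude mice (5 weeks old) given 1×10^7 SiHa cells subcutaneously in right flank; at ~50 mm3 tumor volume, randomized (10 per group) and dosed intraperitoneally every other day for 24 days; controls got equal-volume saline. Caliper volume as 1/2 × length × width2; tumors weighed at end; inhibition rate = (1 − mean treated tumor weight/mean control tumor weight) × 100%.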

[14] = test system: Mus musculus; test: In vivo stabilization of c-Myc G-quadruplex DNA in human SiHa cells xenografted in nude BALB/c mouse assessed as decrease in c-Myc expression at 1 mg/kg, ip administered every other day for 24 days by immunohistochemistry; assay type: functional, organism-based
[15] = test system: Mus musculus; test: Toxicity in nude BALB/c mouse xenografted with human SiHa cells assessed as viscera weight reduction at 1 mg/kg, ip administered every other day for 24 days; assay type: organism-based; conditions: in vivo, 576 h; method in brief: as §3

Question: For CCn1c2ccccc2c2cc(-c3nc(-c4ccc(N5CCN(C)CC5)cc4)c(-c4ccc(F)cc4)[nH]3)ccc21, which Activity [1] is on record?
Answer: Active

Question: What about the Activity [2] of the same compound?
Answer: inactive

Question: And the IC50 [3]?
Answer: 7.4 µM

Question: What about the Activity [4] of the same compound?
Answer: Not Active

Question: And the IC50 [5]?
Answer: 17.3 µM

Question: What about the IC50 [6] of the same compound?
Answer: 13.9 µM

Question: And the IC50 [7]?
Answer: 12.4 µM

Question: And the IC50 [8]?
Answer: 15.3 µM

Question: And the Activity [9]?
Answer: inactive

Question: And the IC50 [10]?
Answer: 30.1 µM

Question: What about the Activity [11] of the same compound?
Answer: Not Active

Question: Which IC50 [3] does the source give for CCn1c2ccccc2c2cc(-c3nc(-c4ccc(N5CCN(C)CC5)cc4)c(-c4ccc(N5CCN(C)CC5)cc4)[nH]3)ccc21 here?
Answer: 2.3 µM

Question: What about the IC50 [5] of the same compound?
Answer: 3.1 µM

Question: What about the IC50 [6] of the same compound?
Answer: 2.8 µM

Question: What about the IC50 [7] of the same compound?
Answer: 2.7 µM

Question: And the IC50 [8]?
Answer: 2.5 µM

Question: And the IC50 [10]?
Answer: 2.3 µM

Question: Which results are given for CCn1c2ccccc2c2cc(-c3nc(-c4ccc(F)cc4)c(-c4ccc(F)cc4)n3-c3ccc(OC)cc3)ccc21?
Answer: Activity [1]: inactive; IC50 [3]: > 80 µM; Activity [4]: Not Active; IC50 [5]: > 80 µM; IC50 [6]: > 80 µM; IC50 [7]: > 80 µM; IC50 [8]: > 80 µM; IC50 [10]: > 80 µM; Activity [11]: Not Active

Question: Which results are given for CCn1c2ccccc2c2cc(-c3nc(-c4ccc(F)cc4)c(-c4ccc(F)cc4)[nH]3)ccc21?
Answer: Activity [1]: Active; IC50 [3]: > 80 µM; IC50 [5]: > 80 µM; IC50 [6]: > 80 µM; IC50 [7]: > 80 µM; IC50 [8]: > 80 µM; IC50 [10]: > 80 µM

Question: With COc1cccc2c1C(=O)c1c(O)c3c(c(O)c1C2=O)C[C@@](O)(C(=O)CO)C[C@@H]3O[C@H]1C[C@H](N)[C@H](O)[C@H](C)O1 [DOXORUBICIN] as the compound, how does the Activity [12] read?
Answer: Toxic

Question: What about the TGI [13] of the same compound?
Answer: Active

Question: What about the Activity [14] of the same compound?
Answer: Active

Question: And the Activity [15]?
Answer: Toxic
